The values that follow come from ChEMBL document CHEMBL1165965, “Synthesis and structure-activity relationships of 1,2,3,4-tetrahydropyrido[2,3-b]pyrazines as potent and selective inhibitors of the anaplastic lymphoma kinase” (Bioorg Med Chem, 2010).

A value given as a limit tells only on which side of the number the result lay.

Assay [1] concerns the target T1, Mitogen-activated protein kinase kinase kinase kinase 3 (Homo sapiens) (UniProt Q8IVH8).
T1 sequence (whole entry): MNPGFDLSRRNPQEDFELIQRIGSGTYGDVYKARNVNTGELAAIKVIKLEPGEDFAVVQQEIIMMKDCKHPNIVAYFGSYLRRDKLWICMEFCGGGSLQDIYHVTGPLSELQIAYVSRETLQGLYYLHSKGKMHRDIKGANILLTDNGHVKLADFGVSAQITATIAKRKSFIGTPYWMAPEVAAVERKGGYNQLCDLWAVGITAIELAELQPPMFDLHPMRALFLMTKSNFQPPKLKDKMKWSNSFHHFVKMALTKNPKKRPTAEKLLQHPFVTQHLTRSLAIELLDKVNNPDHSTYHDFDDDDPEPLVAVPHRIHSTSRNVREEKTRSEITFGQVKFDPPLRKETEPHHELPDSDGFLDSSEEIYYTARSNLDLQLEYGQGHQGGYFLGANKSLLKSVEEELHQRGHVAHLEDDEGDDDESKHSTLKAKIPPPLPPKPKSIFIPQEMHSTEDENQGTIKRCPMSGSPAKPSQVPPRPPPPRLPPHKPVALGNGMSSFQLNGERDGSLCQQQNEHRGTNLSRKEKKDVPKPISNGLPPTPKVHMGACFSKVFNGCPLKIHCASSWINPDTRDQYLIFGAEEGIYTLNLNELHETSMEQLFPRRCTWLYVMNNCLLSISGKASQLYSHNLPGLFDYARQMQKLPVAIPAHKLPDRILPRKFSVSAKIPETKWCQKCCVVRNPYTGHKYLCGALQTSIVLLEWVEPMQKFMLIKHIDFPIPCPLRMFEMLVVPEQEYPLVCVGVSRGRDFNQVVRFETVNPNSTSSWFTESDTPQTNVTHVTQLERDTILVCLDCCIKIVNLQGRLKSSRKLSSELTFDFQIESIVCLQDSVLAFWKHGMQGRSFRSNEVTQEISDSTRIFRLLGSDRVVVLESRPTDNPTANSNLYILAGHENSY
As to the kind of experiment: Inhibition of MAP4K3 at 1 uM. The gist of the method: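 Single-concentration screen on the Ambit KINOMEscan platform, run against a panel of 250–400 kinases. Per-kinase inhibition was also summarized as S(90), the fraction of kinases inhibited by more than 90%.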

Assay [2] deals with Macrophage-stimulating protein receptor (Homo sapiens) (UniProt Q04912). As to the kind of experiment: Inhibition of MST1R at 1 uM.
In assay [3] the target is T2, Phosphatidylinositol 4,5-bisphosphate 3-kinase catalytic subunit delta isoform (Homo sapiens) (UniProt O00329).
T2 sequence (whole entry): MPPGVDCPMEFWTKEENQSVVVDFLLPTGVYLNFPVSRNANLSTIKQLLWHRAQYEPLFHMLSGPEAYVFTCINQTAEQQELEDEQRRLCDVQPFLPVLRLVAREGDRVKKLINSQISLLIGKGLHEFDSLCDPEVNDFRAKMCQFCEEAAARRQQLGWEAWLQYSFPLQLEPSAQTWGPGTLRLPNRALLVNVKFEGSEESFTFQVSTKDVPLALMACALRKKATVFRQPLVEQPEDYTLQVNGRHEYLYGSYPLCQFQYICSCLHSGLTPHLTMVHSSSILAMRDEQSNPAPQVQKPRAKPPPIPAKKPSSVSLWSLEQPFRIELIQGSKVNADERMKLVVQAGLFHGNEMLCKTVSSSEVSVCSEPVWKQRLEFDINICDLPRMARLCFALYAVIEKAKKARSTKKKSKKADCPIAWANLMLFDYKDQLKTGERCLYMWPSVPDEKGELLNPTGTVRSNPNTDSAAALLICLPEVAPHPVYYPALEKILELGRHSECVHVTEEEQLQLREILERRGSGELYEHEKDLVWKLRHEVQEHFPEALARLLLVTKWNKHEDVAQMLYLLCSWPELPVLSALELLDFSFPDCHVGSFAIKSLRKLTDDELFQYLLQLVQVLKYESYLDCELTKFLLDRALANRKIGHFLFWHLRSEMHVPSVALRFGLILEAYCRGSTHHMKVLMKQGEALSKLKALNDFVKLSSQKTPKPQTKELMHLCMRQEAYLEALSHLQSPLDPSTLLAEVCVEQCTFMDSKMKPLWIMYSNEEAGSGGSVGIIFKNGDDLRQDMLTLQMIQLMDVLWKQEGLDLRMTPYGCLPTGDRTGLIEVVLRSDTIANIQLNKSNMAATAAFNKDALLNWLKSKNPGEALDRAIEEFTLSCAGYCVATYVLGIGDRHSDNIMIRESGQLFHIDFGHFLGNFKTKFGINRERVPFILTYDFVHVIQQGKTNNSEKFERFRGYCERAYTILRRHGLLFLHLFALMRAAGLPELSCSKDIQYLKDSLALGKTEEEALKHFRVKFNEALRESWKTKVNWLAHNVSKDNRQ
As to the kind of experiment: Inhibition of PIK3CD at 1 uM.

Assay [4] deals with BMP-2-inducible protein kinase (Homo sapiens) (UniProt Q9NSY1). As to the kind of experiment: Inhibition of BIKE at 1 uM. The gist of the method: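 Ambit KINOMEscan screen at a single concentration across a 250–400 kinase panel, recorded as percent inhibition. Selectivity was expressed as S(90), the fraction of kinases inhibited >90%.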
For assay [5], the target named is Epidermal growth factor receptor (Homo sapiens) (UniProt P04626+P00533+Q15303+P21860). Put plainly: Inhibition of EGFR L747-E749del, A750P mutant at 1 uM. It is filed as protein assay. The gist of the method: (§1)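 Single-concentration screen using Ambit Bioscience KINOMEscan technology across a panel of 250–400 kinases. Per-kinase inhibition from this screen was summarized as S(90), the fraction of kinases inhibited by more than 90%.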

The target in assay [6] is Fibroblast growth factor receptor 1 (Homo sapiens) (UniProt P11362). As to the kind of experiment: Inhibition of FGFR1 at 1 uM. The gist of the method: as §1
Sequence of Fibroblast growth factor receptor 1 (Homo sapiens) (P11362 22-822 limits assumed): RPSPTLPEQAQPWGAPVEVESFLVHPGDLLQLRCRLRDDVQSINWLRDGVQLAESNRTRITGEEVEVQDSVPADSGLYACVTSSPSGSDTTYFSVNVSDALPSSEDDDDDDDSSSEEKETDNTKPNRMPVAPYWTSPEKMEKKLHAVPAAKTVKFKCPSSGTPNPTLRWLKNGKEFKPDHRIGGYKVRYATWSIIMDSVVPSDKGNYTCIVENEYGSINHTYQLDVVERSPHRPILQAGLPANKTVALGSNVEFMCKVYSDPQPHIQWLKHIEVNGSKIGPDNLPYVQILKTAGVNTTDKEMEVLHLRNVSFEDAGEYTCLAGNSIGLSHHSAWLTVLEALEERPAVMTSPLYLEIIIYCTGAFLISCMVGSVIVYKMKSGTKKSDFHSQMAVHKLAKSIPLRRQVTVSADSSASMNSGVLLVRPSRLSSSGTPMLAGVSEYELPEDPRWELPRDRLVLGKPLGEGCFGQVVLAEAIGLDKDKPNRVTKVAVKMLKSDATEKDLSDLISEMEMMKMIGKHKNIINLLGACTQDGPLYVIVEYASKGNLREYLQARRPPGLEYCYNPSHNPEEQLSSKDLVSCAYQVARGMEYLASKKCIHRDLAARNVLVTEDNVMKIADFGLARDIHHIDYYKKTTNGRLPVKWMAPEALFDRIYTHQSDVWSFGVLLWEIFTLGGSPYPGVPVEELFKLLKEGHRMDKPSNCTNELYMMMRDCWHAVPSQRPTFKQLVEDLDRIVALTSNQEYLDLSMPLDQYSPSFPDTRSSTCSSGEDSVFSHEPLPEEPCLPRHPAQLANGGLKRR

Sequence of Macrophage-stimulating protein receptor (Homo sapiens) (Q04912 25-304 limits assumed): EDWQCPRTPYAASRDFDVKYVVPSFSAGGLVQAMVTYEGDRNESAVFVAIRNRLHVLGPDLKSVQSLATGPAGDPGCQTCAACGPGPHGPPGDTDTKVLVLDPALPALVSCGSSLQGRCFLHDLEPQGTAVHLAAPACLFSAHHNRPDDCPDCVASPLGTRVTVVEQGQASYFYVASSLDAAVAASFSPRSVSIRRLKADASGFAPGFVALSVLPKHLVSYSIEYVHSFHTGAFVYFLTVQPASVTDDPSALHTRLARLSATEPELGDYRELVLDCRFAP
Sequence of Macrophage-stimulating protein receptor (Homo sapiens) (Q04912 310-1400 limits assumed): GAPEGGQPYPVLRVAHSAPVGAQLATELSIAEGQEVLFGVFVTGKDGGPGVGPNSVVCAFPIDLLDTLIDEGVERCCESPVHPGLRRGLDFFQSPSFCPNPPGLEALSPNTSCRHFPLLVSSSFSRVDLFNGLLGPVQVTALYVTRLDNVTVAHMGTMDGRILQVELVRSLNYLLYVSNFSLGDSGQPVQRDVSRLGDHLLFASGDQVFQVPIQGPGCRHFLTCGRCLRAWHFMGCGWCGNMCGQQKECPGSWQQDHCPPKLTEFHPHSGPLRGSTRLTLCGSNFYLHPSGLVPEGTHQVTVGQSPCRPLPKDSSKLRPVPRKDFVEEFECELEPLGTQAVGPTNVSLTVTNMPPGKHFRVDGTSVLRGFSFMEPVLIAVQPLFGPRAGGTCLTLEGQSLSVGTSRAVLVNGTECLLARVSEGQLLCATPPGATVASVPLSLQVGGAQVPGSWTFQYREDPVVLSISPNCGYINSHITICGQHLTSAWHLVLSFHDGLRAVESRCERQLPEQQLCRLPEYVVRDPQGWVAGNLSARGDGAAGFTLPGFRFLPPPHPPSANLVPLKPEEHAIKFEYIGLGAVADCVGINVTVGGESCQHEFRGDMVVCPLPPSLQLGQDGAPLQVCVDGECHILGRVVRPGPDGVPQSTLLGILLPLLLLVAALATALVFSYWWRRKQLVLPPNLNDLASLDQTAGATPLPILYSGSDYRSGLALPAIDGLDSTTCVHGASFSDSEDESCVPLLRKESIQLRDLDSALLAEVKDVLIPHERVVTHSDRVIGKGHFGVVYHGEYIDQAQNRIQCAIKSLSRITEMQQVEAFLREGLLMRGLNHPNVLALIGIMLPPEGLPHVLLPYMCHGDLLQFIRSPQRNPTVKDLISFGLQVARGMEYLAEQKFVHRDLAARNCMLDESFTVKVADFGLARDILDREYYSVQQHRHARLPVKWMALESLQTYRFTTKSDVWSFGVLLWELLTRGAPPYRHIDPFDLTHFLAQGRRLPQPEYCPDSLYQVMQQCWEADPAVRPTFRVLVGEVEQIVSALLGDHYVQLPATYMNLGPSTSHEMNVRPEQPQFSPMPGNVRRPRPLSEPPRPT
Sequence of BMP-2-inducible protein kinase (Homo sapiens) (Q9NSY1 whole entry, looked up): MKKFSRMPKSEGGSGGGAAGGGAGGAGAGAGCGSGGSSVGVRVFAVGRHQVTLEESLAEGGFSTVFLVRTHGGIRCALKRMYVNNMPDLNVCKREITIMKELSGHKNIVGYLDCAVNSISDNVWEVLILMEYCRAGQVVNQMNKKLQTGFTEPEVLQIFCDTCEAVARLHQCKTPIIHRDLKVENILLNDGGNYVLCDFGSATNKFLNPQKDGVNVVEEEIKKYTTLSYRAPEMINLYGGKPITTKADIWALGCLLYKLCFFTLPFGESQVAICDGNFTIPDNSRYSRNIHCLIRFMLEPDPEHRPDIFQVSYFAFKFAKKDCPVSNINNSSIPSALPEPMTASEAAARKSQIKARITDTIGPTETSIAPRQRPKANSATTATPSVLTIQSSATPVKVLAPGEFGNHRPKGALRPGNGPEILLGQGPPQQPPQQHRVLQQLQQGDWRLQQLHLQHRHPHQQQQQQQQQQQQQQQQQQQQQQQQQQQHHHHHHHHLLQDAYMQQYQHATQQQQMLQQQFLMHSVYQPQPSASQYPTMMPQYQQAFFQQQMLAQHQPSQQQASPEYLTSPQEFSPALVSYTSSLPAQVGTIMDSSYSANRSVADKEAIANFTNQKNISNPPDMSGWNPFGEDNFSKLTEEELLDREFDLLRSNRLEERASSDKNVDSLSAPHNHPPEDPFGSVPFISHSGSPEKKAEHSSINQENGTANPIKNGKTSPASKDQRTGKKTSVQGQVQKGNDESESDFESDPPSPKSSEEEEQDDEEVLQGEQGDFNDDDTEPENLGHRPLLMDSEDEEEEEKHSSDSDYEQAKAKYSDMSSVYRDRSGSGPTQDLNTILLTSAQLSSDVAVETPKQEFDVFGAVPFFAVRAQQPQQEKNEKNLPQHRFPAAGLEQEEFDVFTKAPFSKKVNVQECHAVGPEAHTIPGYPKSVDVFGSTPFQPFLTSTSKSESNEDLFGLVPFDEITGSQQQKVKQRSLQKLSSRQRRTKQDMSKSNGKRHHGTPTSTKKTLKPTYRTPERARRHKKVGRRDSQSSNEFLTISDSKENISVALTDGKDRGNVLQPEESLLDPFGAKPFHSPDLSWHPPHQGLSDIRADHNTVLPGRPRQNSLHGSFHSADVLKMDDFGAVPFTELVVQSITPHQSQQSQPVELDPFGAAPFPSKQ

On to `FC(F)(F)c1ccc(Cl)cc1CN1CCNc2ncc(-c3ccnc(N4CCNCC4)c3)cc21`, for which the inhibition is 70% in assay [1]; below 50% in assay [2]; below 50% in assay [3]; below 50% in assay [4]; below 50% in assay [5]; below 50% in assay [6].
Turning to `CN1CCN(c2ccc(-c3cnc4c(c3)N(Cc3cc(Cl)ccc3Cl)CCN4)cn2)CC1`, the inhibition in assay [1], in assay [2], in assay [3], in assay [4], in assay [5] and in assay [6] was below 50% throughout.
For the compound `COC1CCN(C(=O)c2ccc(-c3cnc4c(c3)N(Cc3cc(Cl)ccc3C(F)(F)F)CCN4)cc2)CC1`, the inhibition in assay [1], in assay [4], in assay [5] and in assay [6] was below 50% each time.
For the compound `O=C(c1ccc(-c2cnc3c(c2)N(Cc2cc(Cl)ccc2C(F)(F)F)CCN3)cc1)N1CCCCC1`, the inhibition in assay [1], in assay [4], in assay [5] and in assay [6] was below 50% each time.
In the case of `O=C(O)c1ccc(-c2cnc3c(c2)N(Cc2cc(Cl)ccc2C(F)(F)F)CCN3)cc1`, the inhibition in assay [1], in assay [4], in assay [5] and in assay [6] was below 50% in each case.
Regarding `CN1CCN(c2ccc(-c3cnc4c(c3)N(Cc3cc(F)ccc3F)CCN4)cn2)CC1`, the inhibition in assay [1], in assay [2], in assay [3], in assay [4], in assay [5] and in assay [6] was below 50% each time.
In the case of `O=C(c1ccc(-c2cnc3c(c2)N(Cc2cc(Cl)ccc2C(F)(F)F)CCN3)cc1)N1CCC(N2CCCC2)CC1`, the inhibition in assay [1] is below 50%; in assay [4] it was 84%; in assay [5], below 50%; in assay [6] it was below 50%.
Turning to `CN1CCN(c2ccc(-c3cnc4c(c3)N(Cc3c(F)ccc(F)c3Cl)CCN4)cn2)CC1`, the inhibition in assay [1] is 91%; in assay [2] it was below 50%; in assay [3], below 50%; in assay [4], below 50%; in assay [5] it was below 50%; in assay [6], below 50%.
With `CC(=O)N1CCN(c2cc(-c3cnc4c(c3)N(Cc3cc(Cl)ccc3C(F)(F)F)CCN4)ccn2)CC1`, the inhibition in assay [1], in assay [2], in assay [3], in assay [4], in assay [5] and in assay [6] was below 50% each time.
Regarding `CN1CCN(c2ccc(-c3cnc4c(c3)N(Cc3cc(Cl)ccc3C(F)(F)F)CCN4)cn2)CC1`, the inhibition in assay [1], in assay [2], in assay [3], in assay [4], in assay [5] and in assay [6] was below 50% throughout.
